Results taken from publication PMC3910017 (CPT: Pharmacometrics & Systems Pharmacology, 2014).
Where “and” joins values, the source holds several entries; their conditions need not be identical. Equal values may be shown once. Read-outs that look alike come from different tables or passages of the source. Values belong to the molecule of their own block, whether it stands above or below them.

Assays:
[1] = cited from earlier work
HDL-C [2] = conditions: similar exposure-response analysis; cited from earlier work
LDL-C [3] = conditions: cited from earlier work
[4] = type: in vivo, human
HDL-C [5] = assay: HDL-C percent change from baseline, exposure-response; type: in vivo, human; conditions: for HDL-C increase as percent of the maximal effect: from EAUC50 and estimated AUC
In short: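 Dyslipidemic patients took placebo or 30, 100 or 500 mg daily for 12 weeks, or 100 mg plus simvastatin 40 mg, atorvastatin 20 mg or rosuvastatin 10 mg. HDL-C was measured by enzymatic assay at weeks 2, 4, 8 and 12. Percent change from baseline was fitted with placebo and statin terms plus a sigmoid Emax on each patient's post hoc steady-state AUC (EAUC50, Hill coefficient), with rate constant K.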

LDL-C [6] = assay: LDL-C percent change from baseline, exposure-response; type: in vivo, human
In short: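 Arms were placebo or 30, 100 or 500 mg daily monotherapy, or 100 mg with simvastatin 40 mg, atorvastatin 20 mg or rosuvastatin 10 mg, for 12 weeks. LDL-C was measured by standard enzymatic assay at weeks 2, 4, 8 and 12. Percent change from baseline was modelled with placebo, statin and test-compound Emax terms on post hoc AUC, an interaction term, and time constant K. Covariates included baseline ApoA1.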

[7] = Healthy subject studies of evacetrapib; type: in vivo, human; conditions: 30-mg single dose, healthy subjects; data not shown
Protein binding = type: in vitro ADME; conditions: separate studies
Metabolism = conditions: separate studies
HDL-C [8] = conditions: dyslipidemic patients, alone or with statins; cited from earlier work
LDL-C [9] = conditions: dyslipidemic patients, alone or with statins; cited from earlier work
[10] = ref J.G. Suico et al., unpublished data, cited from earlier work
[11] = cited from earlier work; remark: listed apart in the source
[12] = patients in the ILLUMINATE study; cited from earlier work
[13] = phase III formulation of anacetrapib
[14] = week 16–18, 4–6 weeks after last dose, monotherapy groups

SMILES: COc1cc(F)c(C(C)C)cc1-c1ccc(C(F)(F)F)cc1CN1C(=O)O[C@H](c2cc(C(F)(F)F)cc(C(F)(F)F)c2)[C@@H]1C [anacetrapib]
Increase of exposure with dose [1]: Less than dose-proportional
AUC with high-fat meal vs fasted state [1, 13]: 7.5 fold
AUC with low-fat meal vs fasted state [1, 13]: 2.2 fold
Maximal effect on HDL-C (HDL-C [2]): 176%
LDL-C reduction in combination with atorvastatin, kind of interaction (LDL-C [3]): pharmacologically independent
Theoretical maximal LDL-C reduction (LDL-C [3]; similar LDL-C model): 80%

Increase of exposure with dose ([4]; 30–500 mg, dyslipidemic patients): less than dose-proportional
Model-predicted population CL/F lower at CGCL 50 ml/minute than at 100 ml/minute ([4]; CGCL 50 vs 100 ml/minute): 10%
Effect of dose on CL/F (covariate coefficient) ([4]; CL/F = 15.3 * (1+0.00105 * DOSE) * (1+0.00198 * (CGCL − 91.28)), DOSE in mg): 0.00105 (21.6%, 0.000726–0.00144)
CL/F, estimated population value ([4]; dose 30 mg): 13.1 L/h
CL/F, estimated population value ([4]; dose 100 mg): 17.0 L/h
CL/F, estimated population value ([4]; dose 500 mg): 25.4 L/h
Oral clearance (CL/F), population estimate (%SEE, 95% CI) ([4]; final population PK model): 15.3 (4.57%, 14.3–16.5) l/hour
Peripheral volume of distribution (V3/F), population estimate (%SEE, 95% CI) ([4]; final population PK model): 827 (18%, 600.7–1,071) l
Rate of absorption (Ka) ([4]; final population PK model, value fixed, not estimated): 0.3 hour^-1 and 0.3 (fixed) hour^-1
Vd/F ([4]; human, plasma, oral): 228 L
AUC0–∞ increased after a high-fat meal relative to low-fat meal [7]: 41%
AUC0–∞ reduced in the fasted state relative to low-fat meal [7]: 38%
Protein bound (Protein binding): > 99%
SMILES: Cc1cc(C)c2c(c1)[C@@H](N(Cc1cc(C(F)(F)F)cc(C(F)(F)F)c1)c1nnn(C)n1)CCCN2C[C@H]1CC[C@H](C(=O)O)CC1 [evacetrapib]
HDL-C increase as percent of the maximal effect (HDL-C [5]; 30 mg dose): ~ 30 % of the maximal effect
HDL-C increase as percent of the maximal effect (HDL-C [5]; 100 mg dose): ~50 % of the maximal effect
HDL-C increase as percent of the maximal effect (HDL-C [5]; 500 mg dose): ~80 % of the maximal effect
Time course constant (K) of HDL-C response, population estimate (%SEE, 95% CI) (HDL-C [5]; final HDL-C model): 0.00684 (7.43%, 0.00604–0.00791) hour^−1
AUC that produced half of maximum effect (EAUC50), HDL-C, population estimate (%SEE, 95% CI) (HDL-C [5]; final HDL-C model, at median baseline HDL 52.2 mg/dl): 5,380 (1.54%, 3,930–7,270) h·ng/ml
Maximum effect (Emax) on HDL-C, population estimate (%SEE, 95% CI) (HDL-C [5]; theoretical maximum at steady state, final HDL-C model): 177 (6.55%, 153–207) % change from baseline
HDL-C at follow-up visit after discontinuation (HDL-C [5]; [14]): returned to levels similar to those of the placebo group
LDL-C response of evacetrapib and the statins, kind of interaction (LDL-C [6]; coadministered with atorvastatin, simvastatin or rosuvastatin): pharmacologically independent
AUC that produced half of maximum effect (EAUC50), LDL-C, population estimate (%SEE, 95% CI) (LDL-C [6]; final LDL-C model): 4,230 (3.23%, 2,450 to 7,010) h·ng/ml
Theoretical maximal mean LDL-C decrease (reduction) relative to baseline (LDL-C [6]; final LDL-C model, printed as a reduction): 44.1%
LDL-C at follow-up visit after discontinuation (LDL-C [6]; [14]): returned to levels similar to those of the placebo group
Metabolism (Metabolism): metabolized primarily by oxidative pathways
Observed HDL-C increase (HDL-C [8]): up to 129%
Observed LDL-C decrease (LDL-C [9]): up to 36%
Half-life ([10]; healthy subject studies): ~40 h
Increase of exposure with dose ([10]; healthy subjects, 10–600 mg dose range): less than dose-proportional
Safety and tolerability ([11]; administered alone or in combination with statins): safe and well tolerated
Changes in mineralocorticoid levels or increases in systolic or diastolic blood pressure ([11]; dyslipidemic patients): did not cause any significant changes

SMILES: CCOC(=O)N1c2ccc(C(F)(F)F)cc2[C@@H](N(Cc2cc(C(F)(F)F)cc(C(F)(F)F)c2)C(=O)OC)C[C@H]1CC [torcetrapib]
Adverse cardiovascular events [12]: increased adverse cardiovascular events
